# Compound activity deposited in PubChem by The Scripps Research Institute Molecular Screening Center.
# An excerpt weighted towards active compounds, which were near 1.8% of everything screened.
# LEDGF integ inh: blockers of LEDGF/p75-dependent integrase strand transfer – biochemical, TR-FRET, high throughput, primary screen; HIV-1 integrase (with human LEDGF/p75); TR-FRET IN-LEDGF/p75 DNA integration, Eu/Cy5; inhibition, % at 3.7 µM; 370,000 compounds, 0.64% hits;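 active = inhibition above the screen-wide mean plus 3 SD, cut at about 13% in these data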;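 also: signal is the Cy5 over europium emission ratio at 671 and 618 nm; 0% = plate median of compound wells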
# TDP2 inh: human TDP2 enzyme inhibitors, primary screen, biochemical, epi absorbance, recombinant enzyme | Tyrosyl-DNA phosphodiesterase 2 (Homo sapiens), O95551 | T5PNP hydrolysis, p-nitrophenol absorbance 415 nm | inhibition, % at 12.8 µM | 370,000 compounds, 0.34% hits | AID 720702, 2013;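 active = inhibition above the mean of all tested compounds plus 3 SD, set per campaign, cut at about 25% in these data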;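 also: 0% = DMSO with enzyme and 100% = buffer with substrate but no TDP2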
# Target sequence (O95551 whole entry, looked up): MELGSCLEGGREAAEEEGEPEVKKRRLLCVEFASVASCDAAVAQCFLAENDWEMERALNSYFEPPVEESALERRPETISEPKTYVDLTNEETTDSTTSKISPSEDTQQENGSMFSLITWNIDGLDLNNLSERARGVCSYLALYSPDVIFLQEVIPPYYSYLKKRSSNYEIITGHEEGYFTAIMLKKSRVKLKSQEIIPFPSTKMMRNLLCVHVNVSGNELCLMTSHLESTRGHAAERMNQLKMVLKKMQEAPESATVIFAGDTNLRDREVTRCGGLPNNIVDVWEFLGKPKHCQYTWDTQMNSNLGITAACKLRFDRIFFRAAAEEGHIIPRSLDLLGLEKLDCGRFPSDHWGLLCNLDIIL
#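 System – recombinant human TDP2 · Amount – 120 nM TDP2 per well · Buffer or medium – Mg2+-containing Tris-HCl buffer, pH 7.5 · Reagent – T5PNP substrate, 5 mM · Dosing – 12.8 µM single point, 1% DMSO · Incubation – 2 h at 37 °C · Measured by – epi absorbance · Read-out basis – percent inhibition · Benchmarks – high control without enzyme, low control DMSO plus TDP2 · Repeats – singlicate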
# core dimer inh: inhibitors of HCV core protein dimerization, primary screen, biochemical, TR-FRET, high-throughput; TR-FRET GST/Flag-core106 dimerization, 1536-well; inhibition, % at 5 µM; 300,000 compounds, 0.33% hits; AID 1899, 2009;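 active = inhibition above the mean of all tested compounds plus 3 SD, set per screening campaign, cut at about 45% in these data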
#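 System: GST/Flag-tagged HCV core106 proteins. Incubation: compound-protein-antibody incubation 4 h at 22.5 °C. Technique: HTRF with 340 nm excitation, 617/671 nm emission. Medium: KF-containing HEPES buffer, pH 7.45, DTT, CHAPS, BSA. Read-out: inhibition (%) from 671 over 617 nm ratio. Also added: Eu(K)-anti-GST 90 ng/mL plus XL665-anti-Flag 1 µg/mL.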
# UHRF1 MBD2 ctr: UHRF1 methylated DNA binding inhibitors, primary screen, counter-screen for MBD2 inhibitor project, biochemical, TR-FRET, human UHRF1, single concentration. UHRF1 binding to methylated oligo. inhibition, % at 4.4 µM. 370,000 compounds, 0.75% hits; in the data active = inhibition above about 21%;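 also: UHRF1 SRA domain binding a hemimethylated CpG hairpin DNA probe; 0% = median of test compound wells and 100% = reference inhibitor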
# MBD2 inh: inhibitors of MBD2 binding to methylated DNA, primary screen, biochemical, TR-FRET, DNA-binding domain, human. Methyl-CpG-binding domain protein 2 (Homo sapiens), Q9UBB5. MBD2 binding to methylated oligonucleotide. inhibition, % at 4.4 µM. 370,000 compounds, 0.31% hits; in the data active = inhibition above about 13%
# IN multimer act: HIV-1 IN multimer formation enhancers, counter-screen for LEDGF/p75 integration inhibitor project, biochemical, TR-FRET; shares compounds with LEDGF integ inh; TR-FRET HIV-1 integrase multimerization; activation, % at 7.7 µM; 2,000 compounds, 17% hits; AID 1053131, 2014; in the data active = activation above about 8.9%
# TR-FRET interf: TR-FRET optical interference artefacts, confirmation, artefact control for LEDGF/p75-dependent integration inhibitor project, biochemical, HIV-1 IN multimerization. shares compounds with LEDGF integ inh. TR-FRET optical interference counterscreen. inhibition, % at 7.7 µM. 2,000 tested, under 10 active. AID 1053135, 2014;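 active = inhibition above the mean over all tested compounds plus 3 SD, which no compound reached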;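 also: 0% = integrase with antibodies and DMSO and 100% = antibodies without integrase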
# IN-LEDGF confirm: inhibitors of HIV-1 IN-LEDGF/p75 DNA integration, confirmation, biochemical, TR-FRET. TR-FRET LEDGF/p75-dependent HIV-1 integration. shares compounds with LEDGF integ inh. 2,000 compounds, 36% hits. inhibition, % at 3.7 µM; in the data active = inhibition above about 14%
# Active calls of the source: *; nt = no result shown.
SMILES,LEDGF integ inh,TDP2 inh,core dimer inh,UHRF1 MBD2 ctr,MBD2 inh,IN multimer act,TR-FRET interf,IN-LEDGF confirm
Cc1cc2oc(=O)cc(CN3CCCCC3)c2cc1C(C)C,2,-3,8,1,2,nt,nt,nt
O=C(CN1CCN(S(=O)(=O)c2ccc(Cl)cc2)CC1)NC1CC1,34*,-9,-10,0,0,0,2,-3
Cc1ccc(-c2nn(-c3ccccc3)cc2CO)o1,15*,8,-1,0,-6,0,0,4
Cc1cccn2c(=O)c3cc(C#N)c(=NC(=O)c4ccccc4)n(Cc4ccco4)c3nc12,16*,-14,46*,6,0,-3,15,26*
CCOC(=O)C1=NOC(C(=O)NCc2ccccc2)(C(=O)c2ccc(OC)cc2)C1 (configuration not stated),-1,0,nt,-1,4,nt,nt,nt
Cn1c(N)c(S(=O)(=O)N2CCN(c3ccccc3)CC2)c(=O)n(C)c1=O,15*,6,-7,3,5,0,0,-3
COc1cc2c(c(OC)c1)C(c1cccc(OC)c1OC)CC(=O)N2 (configuration not stated),17*,-8,-9,0,-1,-2,12,-2
Cc1[nH]c(C)c(S(=O)(=O)N(Cc2ccccc2)C(C)(C)C)c1C(=O)N1CCCC1,0,10,-7,2,-3,nt,nt,nt
Oc1ccc(-c2ccccc2F)c2cccnc12,6,8,nt,-4,-2,nt,nt,nt
Cc1c(N2C(=O)c3ccc(Br)cc3C2=O)c(=O)n(-c2ccccc2)n1C,-1,-6,-3,5,8,nt,nt,nt
CC(=O)N1CCN(c2ccc(NCc3ccc(-c4ccc(Br)cc4)o3)cc2)CC1,19*,18,nt,5,1,6,-30,-1
O=C(CN1CCc2onc(-c3cccc(-n4cc(CO)nn4)c3)c2C1=O)N1CCOCC1,-1,-1,nt,1,5,nt,nt,nt
O=C(O)c1cccc(-n2cccc2/C=C2/NC(=O)N(c3ccc(Cl)cc3)C2=O)c1,83*,-2,nt,103*,101*,36*,-129,81*
CO[C@@]12[C@@H]3N[C@@H]3CN1C1=C(C(=O)C(N)=C(C)C1=O)[C@@H]2COC(N)=O,15*,1,nt,9,-2,4,-20,7
CCNC(=S)N/N=C/c1c(Cl)cccc1Cl,-3,-5,-5,-3,-3,nt,nt,nt
NC(c1csc(Nc2ccc(C(F)(F)F)cn2)n1)C1CCCCC1 (configuration not stated),18*,-9,nt,-3,-2,0,-1,-4
COC1=C/C(=C/c2c(N)n3nc(CC(=O)N4CCCC4)sc3nc2=O)C=CC1=O,5,-6,-18,7,-1,nt,nt,nt
Cc1c(C(=O)NCCC#N)sc(=O)n1Cc1ccc(C(=O)N(C)C)cc1,32*,-8,nt,-1,3,-1,5,-5
CCn1c2ccccc2c2cc(C=NNC(=O)CSc3nc4ccccc4c(=O)n3-c3ccccc3)ccc21,2,-4,nt,-2,-1,nt,nt,nt
CC1(C)OC(=O)C(=Cc2ccc(-c3ccc(Cl)c(C(=O)O)c3)o2)C(=O)O1,15*,5,13,35*,5,15*,-55,20*
CCCOc1ccc(Cc2nn3c(=O)/c(=C/c4ccco4)sc3nc2=O)cc1,27*,-16,3,23*,3,4,-15,15*
CN1CCN(C(c2ccc(Br)cc2)c2cc(Cl)c3cccnc3c2O)CC1 (configuration not stated),40*,-18,-8,-12,0,-3,15,2
O=c1[nH]c(CN2CCc3ccccc32)nc2scc(-c3cccs3)c12,18*,-1,48*,0,0,1,-6,7
O=C1C(NC(=O)N2c3ccccc3C=Cc3ccccc32)CCCCN1Cc1cccc(C(F)(F)F)c1 (configuration not stated),3,-1,nt,1,-2,nt,nt,nt
COC(=O)C1CN(Cc2ccc(OC)cc2)CCS(=O)(=O)N1Cc1ccc(Cl)cc1 (configuration not stated),-3,-10,nt,-1,-4,nt,nt,nt
SMILES,LEDGF integ inh,TDP2 inh,core dimer inh,UHRF1 MBD2 ctr,MBD2 inh,IN multimer act,TR-FRET interf,IN-LEDGF confirm
CCCCCCSc1ccc([C@H]2N[C@@](C)(C(=O)OC)[C@H]3C(=O)N(CC)C(=O)[C@@H]23)cc1,15*,-9,7,0,3,0,-1,-3
C=CCOC(=O)N[C@@H](c1coc2ccccc2c1=O)[C@@H](C)/C=C/CC(=O)OC,6,-6,nt,-3,-6,nt,nt,nt
COc1ccc(C(c2c(C)n(C)n(-c3ccccc3)c2=O)c2c(C)n(C)n(-c3ccccc3)c2=O)cc1OC,3,-16,1,2,-5,nt,nt,nt
Cc1cccc(/N=C/c2sc3ccccc3c2O)n1,50*,-3,-21,0,-4,8,-41,-1
CCOc1ccc(NC(=O)Nc2cc(-c3ccccc3)sc2C(=O)OC)cc1,21*,-1,-17,-2,6,1,-5,-2
Cc1ccccc1C(=O)Nc1ccc(S(=O)(=O)NCC2CCCO2)cc1 (configuration not stated),15*,7,nt,0,2,0,2,0
O=S1(=O)C=CCN1Cc1cn(Cc2ccccc2)nn1,3,1,nt,4,-4,nt,nt,nt
Cc1ccc(C(=O)NNC(=O)C2CCN(c3nccc(C)n3)CC2)cc1,18*,5,-5,4,4,0,-1,-6
O=S1(=O)c2c(cccc2N2CC[C@@H](O)C2)O[C@H]2CCN1C2,3,7,nt,1,-4,nt,nt,nt
CN(C(=O)CNC(=O)c1ccccc1OCC(=O)Nc1ccc(I)cc1)c1ccccc1,1,-4,nt,-1,-2,nt,nt,nt
O=C(CNc1ccccc1)N/N=C/c1cc([N+](=O)[O-])ccc1N1CCCC1,1,-1,2,-4,-7,nt,nt,nt
O=c1c2cc(Cl)ccc2oc2nc3n(c(=O)c12)CCCS3,22*,-2,10,-9,3,-1,8,27*
